Measurements taken from ChEMBL document CHEMBL1157688, “Novel tumor-targeted RGD peptide-camptothecin conjugates: synthesis and biological evaluation” (Bioorg Med Chem, 2010).

What was measured:
Integrin alpha-V/beta-3 [1] = target: T1, Integrin alpha-V/beta-3 (Homo sapiens, UniProt P05106+P06756); assay: Displacement of [125I]echistatin from integrin alphaVbeta3 receptor after 3 hrs by gamma counting; type: protein-complex assay
Target sequence in this assay (P05106 27-788 limits assumed): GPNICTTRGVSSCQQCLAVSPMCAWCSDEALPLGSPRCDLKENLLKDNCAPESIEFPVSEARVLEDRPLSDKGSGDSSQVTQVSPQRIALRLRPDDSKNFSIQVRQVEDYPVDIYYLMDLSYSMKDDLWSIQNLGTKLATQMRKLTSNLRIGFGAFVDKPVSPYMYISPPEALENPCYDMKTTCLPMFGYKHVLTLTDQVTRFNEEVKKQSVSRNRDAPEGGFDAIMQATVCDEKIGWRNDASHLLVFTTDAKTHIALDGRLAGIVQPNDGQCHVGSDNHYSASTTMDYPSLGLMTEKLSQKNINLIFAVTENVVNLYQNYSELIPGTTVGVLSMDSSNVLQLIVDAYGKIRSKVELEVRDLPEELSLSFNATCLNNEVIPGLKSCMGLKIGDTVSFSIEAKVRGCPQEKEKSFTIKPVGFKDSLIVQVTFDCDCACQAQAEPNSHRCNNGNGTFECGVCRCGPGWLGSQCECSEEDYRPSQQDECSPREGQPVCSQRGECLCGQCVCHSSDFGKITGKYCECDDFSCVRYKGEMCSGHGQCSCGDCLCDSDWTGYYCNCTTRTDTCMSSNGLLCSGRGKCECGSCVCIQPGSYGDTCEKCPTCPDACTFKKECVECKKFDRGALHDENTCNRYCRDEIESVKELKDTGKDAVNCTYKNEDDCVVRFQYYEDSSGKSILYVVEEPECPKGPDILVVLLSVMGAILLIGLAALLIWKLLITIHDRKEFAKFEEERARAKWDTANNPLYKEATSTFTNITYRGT
Target sequence in this assay (P06756 31-889 limits assumed): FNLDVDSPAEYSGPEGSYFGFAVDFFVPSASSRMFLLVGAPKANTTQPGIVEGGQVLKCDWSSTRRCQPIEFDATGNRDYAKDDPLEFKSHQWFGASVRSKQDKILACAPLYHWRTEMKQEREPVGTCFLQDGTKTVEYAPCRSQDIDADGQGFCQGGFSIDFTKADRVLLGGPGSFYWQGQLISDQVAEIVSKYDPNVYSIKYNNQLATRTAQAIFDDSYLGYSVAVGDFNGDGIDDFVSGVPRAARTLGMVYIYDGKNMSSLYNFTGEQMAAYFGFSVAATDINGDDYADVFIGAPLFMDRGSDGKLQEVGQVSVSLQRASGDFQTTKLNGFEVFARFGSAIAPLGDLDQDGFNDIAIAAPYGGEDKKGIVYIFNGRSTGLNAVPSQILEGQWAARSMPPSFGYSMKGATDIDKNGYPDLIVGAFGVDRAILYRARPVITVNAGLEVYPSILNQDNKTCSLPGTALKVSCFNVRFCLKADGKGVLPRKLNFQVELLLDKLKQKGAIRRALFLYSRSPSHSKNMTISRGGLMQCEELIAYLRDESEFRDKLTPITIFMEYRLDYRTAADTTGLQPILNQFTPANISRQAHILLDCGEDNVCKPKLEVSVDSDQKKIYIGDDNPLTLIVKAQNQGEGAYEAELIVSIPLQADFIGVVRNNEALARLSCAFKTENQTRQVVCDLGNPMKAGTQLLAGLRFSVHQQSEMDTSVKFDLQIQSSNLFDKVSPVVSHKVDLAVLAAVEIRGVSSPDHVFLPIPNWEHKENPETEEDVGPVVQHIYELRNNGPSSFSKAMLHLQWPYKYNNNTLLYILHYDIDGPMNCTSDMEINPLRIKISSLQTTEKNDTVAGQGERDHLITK
Target sequence in this assay (P06756 891-1048 limits assumed): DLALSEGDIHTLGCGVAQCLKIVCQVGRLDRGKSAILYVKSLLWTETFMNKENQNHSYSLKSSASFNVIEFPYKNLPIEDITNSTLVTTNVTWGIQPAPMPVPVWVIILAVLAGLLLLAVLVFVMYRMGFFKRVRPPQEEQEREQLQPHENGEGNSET

Integrin alpha-V/beta-5 [2] = target: T2, Integrin alpha-V/beta-5 (Homo sapiens, UniProt P06756+P18084); assay: Displacement of [125I]echistatin from integrin alphaVbeta5 receptor after 3 hrs by gamma counting; type: protein-complex assay
Target sequence in this assay (P06756 31-889 limits assumed): as the sequence (P06756 31-889 limits assumed) above
Target sequence in this assay (P06756 891-1048 limits assumed): as the sequence (P06756 891-1048 limits assumed) above
Target sequence in this assay (P18084 24-799 limits assumed): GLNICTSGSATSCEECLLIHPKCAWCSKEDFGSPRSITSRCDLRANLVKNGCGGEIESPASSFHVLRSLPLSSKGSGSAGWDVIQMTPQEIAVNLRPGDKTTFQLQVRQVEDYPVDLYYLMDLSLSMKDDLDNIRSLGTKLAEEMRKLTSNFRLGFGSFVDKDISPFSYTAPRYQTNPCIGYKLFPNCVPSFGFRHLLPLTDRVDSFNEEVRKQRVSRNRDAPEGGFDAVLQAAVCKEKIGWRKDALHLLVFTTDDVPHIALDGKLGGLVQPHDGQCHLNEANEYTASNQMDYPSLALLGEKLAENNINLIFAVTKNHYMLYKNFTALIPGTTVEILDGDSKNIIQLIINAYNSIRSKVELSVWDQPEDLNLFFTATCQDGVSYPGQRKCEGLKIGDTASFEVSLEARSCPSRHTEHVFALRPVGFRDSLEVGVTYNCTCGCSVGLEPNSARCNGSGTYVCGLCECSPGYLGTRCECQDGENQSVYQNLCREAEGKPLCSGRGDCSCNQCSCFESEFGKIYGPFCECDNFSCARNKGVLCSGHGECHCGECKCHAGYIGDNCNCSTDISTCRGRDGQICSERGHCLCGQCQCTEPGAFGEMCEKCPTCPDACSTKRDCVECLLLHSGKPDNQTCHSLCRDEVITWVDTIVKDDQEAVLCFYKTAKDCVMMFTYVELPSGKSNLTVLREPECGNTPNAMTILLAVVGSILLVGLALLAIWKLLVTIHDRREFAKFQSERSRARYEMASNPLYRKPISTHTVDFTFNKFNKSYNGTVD

Integrin alpha-V/beta-5 [3] = target: T2, Integrin alpha-V/beta-5; assay: Inhibition of integrin alphaVbeta5 receptor-mediated adhesion of human A2780 cells to vitronectin after 1 hr by toluidine blue staining; type: cell-based
Method in brief: (§1)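 Wells were coated 2 h at room temperature with human vitronectin and blocked 1 h with 1% BSA. Tumor cells in serum-free medium with 1% BSA were plated with compounds at 0.1 to 100 and incubated 1 h. Cells were washed with PBS, fixed 10 min in 4% paraformaldehyde and stained 10 min with 1% toluidine blue.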
Target sequence in this assay (P06756 31-889 limits assumed): as the sequence (P06756 31-889 limits assumed) above
Target sequence in this assay (P06756 891-1048 limits assumed): as the sequence (P06756 891-1048 limits assumed) above
Target sequence in this assay (P18084 24-799 limits assumed): as the sequence (P18084 24-799 limits assumed) above

Integrin alpha-V/beta-5 [4] = target: T2, Integrin alpha-V/beta-5; assay: Inhibition of integrin alphaVbeta5 receptor-mediated adhesion of human A498 cells to vitronectin after 1 hr by toluidine blue staining; type: cell-based; method in brief: as §1
Target sequence in this assay (P06756 31-889 limits assumed): as the sequence (P06756 31-889 limits assumed) above
Target sequence in this assay (P06756 891-1048 limits assumed): as the sequence (P06756 891-1048 limits assumed) above
Target sequence in this assay (P18084 24-799 limits assumed): as the sequence (P18084 24-799 limits assumed) above

Integrin alpha-V/beta-3 [5] = target: T1, Integrin alpha-V/beta-3; assay: Inhibition of integrin alphaVbeta3 receptor-mediated adhesion of human A498 cells to vitronectin after 1 hr by toluidine blue staining; type: cell-based; method in brief: as §1
Target sequence in this assay (P05106 27-788 limits assumed): as the sequence (P05106 27-788 limits assumed) above
Target sequence in this assay (P06756 31-889 limits assumed): as the sequence (P06756 31-889 limits assumed) above
Target sequence in this assay (P06756 891-1048 limits assumed): as the sequence (P06756 891-1048 limits assumed) above

Integrin alpha-V/beta-5 [6] = target: T2, Integrin alpha-V/beta-5; assay: Binding affinity to integrin alphaVbeta5 receptor in human A498 cells; type: cell-based
Integrin alpha-V/beta-3 [7] = target: T1, Integrin alpha-V/beta-3; assay: Binding affinity to integrin alphaVbeta3 receptor in human A498 cells; type: cell-based
Integrin alpha-V/beta-5 [8] = target: T2, Integrin alpha-V/beta-5; assay: Binding affinity to integrin alphaVbeta5 receptor in human A2780 cells; type: cell-based
Integrin alpha-V [9] = target: T3, Integrin alpha-V (Homo sapiens, UniProt P06756); assay: Binding affinity to integrin alphaV receptor in human PC3 cells; type: cell-based; settings: PC-3
T3 sequence (P06756 31-889 limits assumed): as the sequence (P06756 31-889 limits assumed) above
T3 sequence (P06756 891-1048 limits assumed): as the sequence (P06756 891-1048 limits assumed) above
Method in brief: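 Tumor cells in serum-free medium with 1% BSA were plated for 1 h on wells precoated with 5 µg/ml human vitronectin and blocked with 1% BSA. Compounds were tested at 0.1–100 µM. Adherent cells were fixed with 4% paraformaldehyde, stained with 1% toluidine blue, solubilized in 1% SDS and read by absorbance. IC50 ± SD from curve fitting.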

PC-3 = assay: Cytotoxicity against human PC3 cells after 72 hrs by sulforhodamine B assay; type: functional, cell-based; settings: PC-3, 72 h
Method in brief: (§2)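 Tumor cells were seeded in 96-well plates and exposed the next day to a range of drug concentrations for 72 h. Surviving cells were quantified by sulforhodamine B staining, and IC50 ± SD was derived by curve fitting.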

A498 [10] = assay: Cytotoxicity against human A498 cells after 72 hrs by sulforhodamine B assay; type: functional, cell-based; settings: A498, 72 h; method in brief: as §2
A2780 [11] = assay: Cytotoxicity against human A2780 cells after 72 hrs by sulforhodamine B assay; type: functional, cell-based; settings: A2780, 72 h; method in brief: as §2
A498 [12] = assay: Cellular uptake in human A498 cells at IC50 after 48 hrs by HPLC-FL analysis; type: ADME, cell-based; settings: a498, 48 h
Method in brief: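 A-498 cells (6.2×10^5 per dish) were treated 24 h after seeding and sampled at 5, 24, 48 and 72 h. Cells were PBS-washed, scraped and pelleted, then lysed by five freeze-thaw cycles. Lysates were extracted with methanol/acetonitrile (1:1) and analyzed by isocratic HPLC with fluorescence detection. Lysate protein was measured by Bradford assay.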

A2780 [13] = assay: Antitumor activity against human A2780 cells xenografted in nude mouse assessed as tumor volume inhibition at 48 mg/kg, ip administered as single dose every fourth day for four times measured after 16 days of tumor implantation relative to control; type: functional; settings: 384 h, route intraperitoneal
Method in brief: (§3)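 Nude mice bearing A2780 human ovarian carcinoma xenografts were dosed from day 2 after tumor injection, either ip every fourth day ×4 or sc daily ×5, at 10 mL/kg. Tumor volume was calculated from the shortest and longest diameters on day 16 or 17. TVI% is relative to vehicle-treated controls (mean ± SE, Mann–Whitney). Body weight was monitored for toxicity.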

A2780 [14] = assay: Antitumor activity against human A2780 cells xenografted in nude mouse assessed as tumor volume inhibition at 48 mg/kg, sc QD for 5 days measured after 17 days of tumor implantation relative to control; type: functional; settings: route subcutaneous; method in brief: as §3
Mus musculus [15] = assay: Metabolic stability in nude mouse xenografted with human A2780 cells assessed as release of free namitecan in blood at 48 mg/kg, ip administered as single dose every fourth day for four times; type: ADME, organism-based; set-up: dose 48 mg/kg, route intraperitoneal; settings: in vivo
Mus musculus [16] = assay: Metabolic stability in nude mouse xenografted with human A2780 cells assessed as release of free namitecan in blood at 48 mg/kg, sc QD for 5 days; type: ADME, organism-based; set-up: dose 48 mg/kg, route subcutaneous; settings: in vivo, 120 h
[17] = Chemical stability assessed as half life at 100 uM at pH 7.4 by HPLC analysis; type: physicochemical; settings: buffer
Method in brief: (§4)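 Compounds were dissolved in DMSO and diluted to 100 (final, 1% DMSO) in phosphate buffer for pH 7.4 or acetate buffer for pH 5.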

[18] = Chemical stability assessed as half life at 100 uM at pH 5 by HPLC analysis; type: physicochemical; settings: buffer; method in brief: as §4
Integrin alpha-V [19] = target: T3, Integrin alpha-V; assay: Inhibition of integrin alphaV receptor-mediated adhesion of human PC3 cells to vitronectin after 1 hr by toluidine blue staining; type: cell-based; settings: pc-3; method in brief: as §1
A498 [20] = assay: Cellular uptake in human A498 cells at 0.064 uM after 5 hrs by HPLC-FL analysis; type: ADME, cell-based; settings: a498, 5 h
Method in brief: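 A-498 cells (6.2 × 10⁵) were seeded in dishes and dosed 24 h later, then sampled at 5, 24, 48 and 72 h. Cells were PBS-washed, scraped, pelleted, lysed by five freeze–thaw cycles, and extracted with methanol/acetonitrile (1:1). Culture medium was extracted the same way. Analysis was by isocratic HPLC-FL (30% CH₃CN / 70% 0.1 M AcOH with 0.1% TEA, pH about 3.5), and lysate protein was measured by Bradford assay.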

A2780 [21] = assay: Antitumor activity against human A2780 cells xenografted in nude mouse assessed as tumor volume inhibition at 16.3 mg/kg, sc QD for 5 days; type: functional, organism-based; set-up: dose 16.3 mg/kg; method in brief: as §3
A2780 [22] = assay: Antitumor activity against human A2780 cells xenografted in nude mouse assessed as tumor volume inhibition at 0.42 mg/kg, sc QD for 5 days measured after 17 days of tumor implantation relative to control; type: functional; settings: route subcutaneous; method in brief: as §3
Mus musculus [23] = assay: AUC (0 to infinity) in nude mouse xenografted with human A2780 cells at 0.42 mg/kg, sc QD for 5 days; type: ADME, organism-based; set-up: time infinity, dose 0.42 mg/kg, route subcutaneous; settings: in vivo, 120 h
Mus musculus [24] = assay: AUC (0 to infinity) in nude mouse xenografted with human A2780 cells at 48 mg/kg, ip administered as single dose every fourth day for four times; type: ADME, organism-based; set-up: time infinity, dose 48 mg/kg, route intraperitoneal; settings: in vivo
Mus musculus [25] = assay: AUC (0 to infinity) in nude mouse xenografted with human A2780 cells at 48 mg/kg, sc QD for 5 days; type: ADME, organism-based; set-up: time infinity, dose 48 mg/kg, route subcutaneous; settings: in vivo, 120 h

Structure (SMILES)	IC50 (Integrin alpha-V/beta-3 [1]; read-out: IC50)	IC50 (Integrin alpha-V/beta-5 [2])	IC50 (Integrin alpha-V/beta-5 [3])	IC50 (Integrin alpha-V/beta-5 [4])	IC50 (Integrin alpha-V/beta-3 [5])	IC50 (PC-3)	IC50 (A498 [10])	IC50 (A2780 [11])	further results
N=C(N)NCCC[C@@H]1NC(=O)[C@H](c2ccc(CNC(=O)CCC(=O)O)cc2)NC(=O)[C@@H](Cc2ccccc2)NC(=O)[C@H](CC(=O)O)NC(=O)CNC1=O	0.0376 µM	0.0051 µM	9.5 µM	34 µM	34 µM	> 1000 µM	> 1000 µM	> 1000 µM	Activity (Integrin alpha-V/beta-5 [6]): Dose-dependent effect; Activity (Integrin alpha-V/beta-3 [7]): Dose-dependent effect; Activity (Integrin alpha-V/beta-5 [8]): Dose-dependent effect; Activity (Integrin alpha-V [9]): Dose-dependent effect
CC[C@@]1(O)C(=O)OCc2c1cc1n(c2=O)Cc2c-1nc1ccccc1c2/C=N/OCCNC(=O)COCCOCCOCC(=O)NCc1ccc(C[C@@H]2NC(=O)[C@@H](Cc3ccccc3)NC(=O)[C@H](CC(=O)O)NC(=O)CNC(=O)[C@H](CCCN=C(N)N)NC2=O)cc1	0.0125 µM	0.0065 µM	1.8 µM	3.1 µM	3.1 µM	27 µM	0.74 µM	0.18 µM	Drug uptake (A498 [12]): Active; inhibition in vivo at 48 mg/kg (A2780 [13]): 43%; inhibition in vivo at 48 mg/kg (A2780 [14]): 37%; Activity (Mus musculus [15]): 2.5%; Activity (Mus musculus [16]): 2.5%
CC[C@@]1(O)C(=O)OCc2c1cc1n(c2=O)Cc2c-1nc1ccccc1c2CC/C=N/NC(=O)COCCOCCOCC(=O)NCc1ccc(C[C@@H]2NC(=O)[C@@H](Cc3ccccc3)NC(=O)[C@H](CC(=O)O)NC(=O)CNC(=O)[C@H](CCCNC(=N)N)NC2=O)cc1	0.00601 µM	0.0229 µM	12.9 µM	–	–	0.42 µM	–	0.017 µM	half-life at 100 µM [17]: 5.8 h; half-life at 100 µM [18]: < 0.0333 h
N=C(N)NCCC[C@@H]1NC(=O)[C@H](c2ccc(CNC(=O)COCCOCCOCC(=O)O)cc2)NC(=O)[C@@H](Cc2ccccc2)NC(=O)[C@H](CC(=O)O)NC(=O)CNC1=O	0.004 µM	0.00035 µM	12.3 µM	10.7 µM	10.7 µM	> 1000 µM	> 1000 µM	> 1000 µM	Activity (Integrin alpha-V/beta-5 [6]): Dose-dependent effect; Activity (Integrin alpha-V/beta-3 [7]): Dose-dependent effect; Activity (Integrin alpha-V/beta-5 [8]): Dose-dependent effect; Activity (Integrin alpha-V [9]): Dose-dependent effect
CC[C@@]1(O)C(=O)OCc2c1cc1n(c2=O)Cc2c-1nc1ccccc1c2/C=N\OCCN	–	–	–	–	–	0.36 µM	0.064 µM	0.0049 µM	IC50 (Integrin alpha-V/beta-3 [1]): Not Active; IC50 (Integrin alpha-V [19]): Not Active; Drug uptake (A498 [20]): Active; inhibition (A2780 [21]): Toxic; inhibition in vivo at 0.42 mg/kg (A2780 [22]): 43%; AUC (Mus musculus [23]): 2 µg/h/mL
CC[C@@]1(O)C(=O)OCc2c1cc1n(c2=O)Cc2c-1nc1ccccc1c2C=O	–	–	–	–	–	0.13 µM	–	0.003 µM	–
CC[C@@]1(O)C(=O)OCc2c1cc1n(c2=O)Cc2c-1nc1ccccc1c2/C=N/NC(=O)COCCOCCOCC(=O)NCc1ccc(C[C@@H]2NC(=O)[C@@H](Cc3ccccc3)NC(=O)[C@H](CC(=O)O)NC(=O)CNC(=O)[C@H](CCCNC(=N)N)NC2=O)cc1	0.0117 µM	0.0599 µM	6.7 µM	–	–	0.22 µM	–	0.09 µM	half-life at 100 µM [17]: 6 h; half-life at 100 µM [18]: 25 h
N=C(N)NCCC[C@@H]1NC(=O)[C@H](CCCC(=O)O)NC(=O)[C@@H](Cc2ccccc2)NC(=O)[C@H](CC(=O)O)NC(=O)CNC1=O	–	–	–	–	–	> 1000 µM	> 1000 µM	> 1000 µM	Activity (Integrin alpha-V/beta-5 [6]): Dose-dependent effect; Activity (Integrin alpha-V/beta-3 [7]): Dose-dependent effect; Activity (Integrin alpha-V/beta-5 [8]): Dose-dependent effect; Activity (Integrin alpha-V [9]): Dose-dependent effect
CC[C@@]1(O)C(=O)OCc2c1cc1n(c2=O)Cc2c-1nc1ccccc1c2/C=N/OCCNC(=O)CCC(=O)NCc1ccc(C[C@@H]2NC(=O)[C@@H](Cc3ccccc3)NC(=O)[C@H](CC(=O)O)NC(=O)CNC(=O)[C@H](CCCNC(=N)N)NC2=O)cc1	0.00727 µM	0.00839 µM	–	5.4 µM	5.4 µM	4.7 µM	4.3 µM	0.16 µM	–
N=C(N)NCCC[C@@H]1NC(=O)[C@H](c2ccc(CNC(=O)COCCOCCOCC(=O)NN)cc2)NC(=O)[C@@H](Cc2ccccc2)NC(=O)[C@H](CC(=O)O)NC(=O)CNC1=O	0.0038 µM	0.00065 µM	11.8 µM	–	–	> 1000 µM	–	> 1000 µM	–
CC[C@@]1(O)C(=O)OCc2c1cc1n(c2=O)Cc2c-1nc1ccccc1c2CCC=O	–	–	–	–	–	0.12 µM	–	0.015 µM	–
CC[C@@]1(O)C(=O)OCc2c1cc1n(c2=O)Cc2c-1nc1ccccc1c2/C=N\OCCNC(=O)CCC[C@@H]1NC(=O)[C@@H](Cc2ccccc2)NC(=O)[C@H](CC(=O)O)NC(=O)CNC(=O)[C@H](CCCNC(=N)N)NC1=O	–	–	3.1 µM	3.7 µM	3.7 µM	15 µM	3.2 µM	0.4 µM	Drug uptake (A498 [12]): Active; AUC (Mus musculus [24]): 82 µg/h/mL; AUC (Mus musculus [25]): 82 µg/h/mL
